# Experimental data: ChEMBL document CHEMBL1955763, “Antimicrobial activity of sulfonamides containing 5-chloro-2-hydroxybenzaldehyde and 5-chloro-2-hydroxybenzoic acid scaffold” (Eur J Med Chem, 2012)
# Experiments:
# Mycobacterium kansasii [1] = test: Antimycobacterial activity against Mycobacterium kansasii 235/80 after 7 days; format: functional; details: 235/80, 168 h
# In short: (§1)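 Micromethod MIC in Sula semisynthetic medium, with compounds added as DMSO solutions at […]. Incubation at 37 °C. Inocula: M. kansasii 235/80 at dilution 10⁻⁴, clinical isolate 6509/96 at 10⁻⁵.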
# Staphylococcus aureus [2] = test: Antibacterial activity against methicillin-resistant Staphylococcus aureus H 5996/08 after 48 hrs by broth microdilution method; format: functional; details: H 5996/08, 48 h
# In short: (§2)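 Microdilution broth method modified from M07-A07, in Mueller-Hinton broth at pH 7.4 (±0.2). Compounds were dissolved in DMSO. Inoculum was made in sterile water to 0.5 McFarland (1.5 × 10⁸ CFU/mL). MIC was taken as IC₉₀, meaning ≥90% growth reduction versus the drug-free control. Growth was read visually and by absorbance at 540 nm.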
# Staphylococcus aureus [3] = test: Antibacterial activity against Staphylococcus aureus CCM 4516/08 after 48 hrs by broth microdilution method; format: functional; details: CCM 4516/08, 48 h
# In short: (§3)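 Broth microdilution modified from standard M07-A07 in Mueller-Hinton broth at pH 7.4 (±0.2). Compounds were dissolved in DMSO. Inoculum in sterile water was adjusted to 0.5 McFarland (1.5 × 10⁸ CFU/mL). MIC was taken as IC₉₀, i.e. ≥90% growth reduction versus control, read visually and spectrophotometrically at 540 nm.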
# Lichtheimia corymbifera = test: Antifungal activity against Absidia corymbifera 272 after 24 hrs by broth microdilution method; format: functional; details: Lichtheimia corymbifera, 272, 24 h
# In short: (§4)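 Microdilution broth per CLSI M27-A3 (yeasts) or M38-A2 (moulds) in RPMI 1640 with glutamine, buffered to pH 7.0 with 0.165 mol MOPS. Compounds were in DMSO. Final inoculum was 5 × 10³ ± 0.2 CFU/mL. Other conditions matched the antibacterial assay, with MIC as IC₉₀ read visually and at 540 nm. Determined twice, in duplicate.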
# Nakaseomyces glabratus = test: Antifungal activity against Candida glabrata 20/I after 24 hrs by broth microdilution method; format: functional; in short: as §4
# Staphylococcus aureus [4] = test: Antibacterial activity against Staphylococcus aureus CCM 4516/08 after 24 hrs by broth microdilution method; format: functional; details: CCM 4516/08, 24 h; in short: as §2
# [5] = system: Mycobacterium tuberculosis; test: Antimycobacterial activity against Mycobacterium tuberculosis H37Rv 331/88 after 14 days; format: functional; details: H37Rv 331/88, 336 h
# Candida albicans = test: Antifungal activity against Candida albicans ATCC 44857 after 24 hrs by broth microdilution method; format: functional; details: ATCC 44857, 24 h; in short: as §4
# Mycobacterium kansasii [6] = test: Antimycobacterial activity against Mycobacterium kansasii 6509/96 after 21 days; format: functional; details: 6509/96, 504 h; in short: as §1
# Pichia kudriavzevii = test: Antifungal activity against Candida krusei E58 after 24 hrs by broth microdilution method; format: functional; details: E58, 24 h; in short: as §4
# Escherichia coli = test: Antibacterial activity against Escherichia coli CCM 4517 after 24 hrs by broth microdilution method; format: functional; details: CCM 4517, 24 h; in short: as §3
# [7] = system: Trichophyton mentagrophytes; test: Antifungal activity against Trichophyton mentagrophytes 445 after 24 hrs by broth microdilution method; format: functional; details: Trichophyton mentagrophytes, 445, 24 h
# Mycobacterium avium [8] = test: Antimycobacterial activity against isoniazid-, rifampicin-, ofloxacin-, ethambutol-resistant Mycobacterium avium 330/88 after 14 days; format: functional; details: 330/88, 336 h
# In short: (§5)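 Micromethod in Sula semisynthetic medium, with compounds added as DMSO solutions over a two-fold series from 1000 down to 1. Inoculum for M. avium 330/88 was a 10⁻⁵ dilution. Plates were incubated at 37 °C and MIC was read after 14 and 21 days.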
# Mycobacterium kansasii [9] = test: Antimycobacterial activity against Mycobacterium kansasii 235/80 after 21 days; format: functional; details: 235/80, 504 h; in short: as §1
# Mycobacterium kansasii [10] = test: Antimycobacterial activity against Mycobacterium kansasii 6509/96 after 7 days; format: functional; details: 6509/96, 168 h; in short: as §1
# Mycobacterium avium [11] = test: Antimycobacterial activity against isoniazid-, rifampicin-, ofloxacin-, ethambutol-resistant Mycobacterium avium 330/88 after 21 days; format: functional; details: 330/88, 504 h; in short: as §5
# Aspergillus fumigatus = test: Antifungal activity against Aspergillus fumigatus 231 after 24 hrs by broth microdilution method; format: functional; details: Aspergillus fumigatus, 231, 24 h; in short: as §4
# Mycobacterium kansasii [12] = test: Antimycobacterial activity against Mycobacterium kansasii 235/80 after 14 days; format: functional; details: 235/80, 336 h; in short: as §1
# Staphylococcus aureus [13] = test: Antibacterial activity against methicillin-resistant Staphylococcus aureus H 5996/08 after 24 hrs by broth microdilution method; format: functional; details: H 5996/08, 24 h; in short: as §2
# Trichosporon asahii = test: Antifungal activity against Trichosporon asahii 1188 after 24 hrs by broth microdilution method; format: functional; details: Trichosporon asahii, 1188, 24 h; in short: as §4
# [14] = system: Staphylococcus epidermidis; test: Antibacterial activity against methicillin-resistant Staphylococcus epidermidis H 6966/08 after 48 hrs by broth microdilution method; format: functional; details: H 6966/08, 48 h; in short: as §2
# Candida tropicalis = test: Antifungal activity against Candida tropicalis 156 after 24 hrs by broth microdilution method; format: functional; details: Candida tropicalis, 156, 24 h; in short: as §4
# [15] = system: Mycobacterium tuberculosis; test: Antimycobacterial activity against Mycobacterium tuberculosis H37Rv 331/88 after 21 days; format: functional; details: H37Rv 331/88, 504 h; in short: as §5
# Mycobacterium kansasii [16] = test: Antimycobacterial activity against Mycobacterium kansasii 6509/96 after 14 days; format: functional; details: 6509/96, 336 h; in short: as §1
# [17] = system: Staphylococcus epidermidis; test: Antibacterial activity against methicillin-resistant Staphylococcus epidermidis H 6966/08 after 24 hrs by broth microdilution method; format: functional; details: H 6966/08, 24 h; in short: as §2
# Pseudomonas aeruginosa = test: Antibacterial activity against Pseudomonas aeruginosa CCM 1961 after 24 hrs by broth microdilution method; format: functional; details: CCM 1961, 24 h; in short: as §3
# [18] = Selectivity ratio of IC50 for human HepG2 cell sto MIC100 for Mycobacterium kansasii 6509/96; format: functional
# Klebsiella pneumoniae [19] = test: Antibacterial activity against ESBL-positive Klebsiella pneumoniae J 14368/08 after 24 hrs by broth microdilution method; format: functional; details: J 14368/08, 24 h; in short: as §3
# HepG2 = test: Cytotoxicity against human HepG2 cells after 24 hrs by MTS assay; format: cell-based; details: HepG2, 24 h
# In short: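 Hep G2 human liver cells (passage 3–4), 10 000 per well, in MEM with 1% glutamine, 10% fetal serum and 1% non-essential amino acids. Compounds were added from DMSO at eight increasing concentrations in quadruplicate. Exposure was 24 h at 37 °C in 5% CO₂, then MTS reagent for 1.5 h. Formazan was read at 490 nm and IC₅₀ derived as 50% of control viability.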
# [20] = Selectivity ratio of IC50 for human HepG2 cell sto MIC90 for Staphylococcus aureus CCM 4516/08; format: functional
# Klebsiella pneumoniae [21] = test: Antibacterial activity against Klebsiella pneumoniae D 11750/08 after 24 hrs by broth microdilution method; format: functional; details: D 11750/08, 24 h; in short: as §3
# [22] = Selectivity ratio of IC50 for human HepG2 cell sto MIC100 for Mycobacterium kansasii 235/80; format: functional
Structure (SMILES),MIC (Mycobacterium kansasii [1]) [µM],MIC (Staphylococcus aureus [2]) [µM],MIC (Staphylococcus aureus [3]) [µM],MIC (Lichtheimia corymbifera) [µM],MIC (Nakaseomyces glabratus) [µM],MIC (Staphylococcus aureus [4]) [µM],MIC [5] [µM],MIC (Candida albicans) [µM],MIC (Mycobacterium kansasii [6]) [µM],MIC (Mycobacterium avium [8]) [µM],MIC (Mycobacterium kansasii [9]) [µM],MIC (Mycobacterium kansasii [10]) [µM],MIC (Mycobacterium avium [11]) [µM],MIC (Mycobacterium kansasii [12]) [µM],MIC (Staphylococcus aureus [13]) [µM],MIC (Trichosporon asahii) [µM],MIC [14] [µM],MIC [15] [µM],MIC (Mycobacterium kansasii [16]) [µM],MIC [17] [µM],further results
Cc1cc(NS(=O)(=O)c2ccc(NC(=O)c3cc(Cl)ccc3O)cc2)no1,8,31.2,125,500,500,125,125,500,8,62.5,16,8,125,16,15.6,500,> 500,250,8,> 500,MIC (Pichia kudriavzevii): 500 µM; MIC (Escherichia coli): 250 µM; MIC [7]: 500 µM; MIC (Aspergillus fumigatus): 500 µM; MIC (Candida tropicalis): 500 µM
O=S(=O)(Nc1nccs1)c1ccc(/N=C/c2cc(Cl)ccc2O)cc1,2,31.2,31.2,> 125,> 125,31.2,32,> 125,2,62.5,4,2,125,4,31.2,> 125,> 500,62.5,2,> 500,MIC (Pseudomonas aeruginosa): ≥ 500 µM; Ratio [18]: 78.2; MIC (Pichia kudriavzevii): > 125 µM; MIC (Escherichia coli): 500 µM; MIC [7]: > 125 µM; MIC (Klebsiella pneumoniae [19]): 500 µM; IC50 (HepG2): 313 µM; MIC (Aspergillus fumigatus): > 125 µM; Ratio [20]: 10; MIC (Klebsiella pneumoniae [21]): 500 µM; MIC (Candida tropicalis): > 125 µM; Ratio [22]: 78.2
NNC(=O)c1ccncc1 [ISONIAZID],> 250,–,–,–,–,–,0.5,–,8,> 250,> 250,4,> 250,> 250,–,–,–,1,4,–,–
Cc1cc(C)nc(NS(=O)(=O)c2ccc(/N=C/c3cc(Cl)ccc3O)cc2)n1,62.5,250,500,> 125,> 125,250,250,> 125,250,62.5,250,125,125,125,125,> 125,> 500,500,125,> 500,MIC (Pichia kudriavzevii): > 125 µM; MIC (Escherichia coli): 500 µM; MIC [7]: > 125 µM; MIC (Aspergillus fumigatus): > 125 µM; MIC (Candida tropicalis): > 125 µM
Cc1cc(NS(=O)(=O)c2ccc(/N=C/c3cccc(Cl)c3)cc2)no1,4,62.5,62.5,500,500,31.2,62.5,500,4,32,8,4,62.5,8,31.2,500,> 500,125,4,> 500,MIC (Pichia kudriavzevii): 500 µM; MIC [7]: 500 µM; MIC (Aspergillus fumigatus): 500 µM; MIC (Candida tropicalis): 500 µM
Cc1cc(NS(=O)(=O)c2ccc(NC(=O)c3cccc(Cl)c3)cc2)no1,2,> 500,> 500,500,500,> 500,500,500,8,500,8,8,500,8,> 500,500,> 500,500,8,> 500,MIC (Pichia kudriavzevii): 500 µM; MIC [7]: 500 µM; MIC (Aspergillus fumigatus): 500 µM; MIC (Candida tropicalis): 500 µM
Cc1cc(C)nc(NS(=O)(=O)c2ccc(N)cc2)n1 [SULFAMETHAZINE],16,> 500,> 500,–,–,500,62.5,–,32,32,125,16,62.5,32,500,–,> 500,125,16,> 500,–
O=S(=O)(Nc1ncccn1)c1ccc(/N=C/c2cc(Cl)ccc2O)cc1,8,125,250,–,125,250,125,–,32,125,32,16,125,16,125,62.5,> 500,250,32,> 500,MIC (Pseudomonas aeruginosa): ≥ 500 µM; MIC (Escherichia coli): 62.5 µM; MIC (Klebsiella pneumoniae [19]): 500 µM; MIC (Klebsiella pneumoniae [21]): 500 µM
Nc1ccc(S(=O)(=O)Nc2ncccn2)cc1 [SULFADIAZINE],16,> 500,> 500,–,–,500,32,–,8,62.5,32,8,62.5,16,500,–,> 500,62.5,8,> 500,–
O=C(Nc1ccc(S(=O)(=O)Nc2nccs2)cc1)c1cc(Cl)ccc1O,8,> 125,> 125,> 125,> 125,> 125,250,> 125,8,250,16,8,250,16,> 125,> 125,> 125,250,8,> 125,MIC (Pichia kudriavzevii): > 125 µM; MIC [7]: > 125 µM; MIC (Aspergillus fumigatus): > 125 µM; MIC (Candida tropicalis): > 125 µM
O=C(Nc1ccc(S(=O)(=O)Nc2ncccn2)cc1)c1cc(Cl)ccc1O,4,31.2,125,–,–,125,125,–,8,62.5,16,4,62.5,8,31.2,–,> 500,250,8,> 500,–
